# Source: ChEMBL document CHEMBL3600357 (J Med Chem, 2015)
# pIC50: −log10 of the molar value. Calls of active or inactive are those of the source. The rule behind the calls is not given here.
# Experiments:
# Rattus norvegicus [1] = experiment: Toxicity in human SJSA1 cells xenografted rat assessed as mouse survival at 30 mg/kg, po qd; assay type: organism-based, SJSA-1; conditions: in vivo
# How it was run: (§1)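 Tolerability was monitored in SJSA-1 tumour-bearing rats during the daily and 3qw (Monday, Wednesday, Friday) treatment schedules. Histopathology was done on all 3qw doses and on the 30 mg/kg daily group.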
# [2] = Volume of distribution at steady state in cynomolgus monkey at 0.1 mg/kg, iv; assay type: ADME, organism-based, Macaca fascicularis; conditions: in vivo, read-out: Vdss
# [3] = Volume of distribution at steady state in beagle dog at 0.1 mg/kg, iv; assay type: ADME, organism-based, Canis lupus familiaris; conditions: in vivo, read-out: Vdss
# [4] = biological target: Baculoviral IAP repeat-containing protein 2 (Homo sapiens, UniProt Q13490); experiment: Inhibition of cIAP (unknown origin) assessed as inhibition of cIAP-BIR3 interaction by TR-FRET assay
# Baculoviral IAP repeat-containing protein 2, sequence (Q13490 whole entry): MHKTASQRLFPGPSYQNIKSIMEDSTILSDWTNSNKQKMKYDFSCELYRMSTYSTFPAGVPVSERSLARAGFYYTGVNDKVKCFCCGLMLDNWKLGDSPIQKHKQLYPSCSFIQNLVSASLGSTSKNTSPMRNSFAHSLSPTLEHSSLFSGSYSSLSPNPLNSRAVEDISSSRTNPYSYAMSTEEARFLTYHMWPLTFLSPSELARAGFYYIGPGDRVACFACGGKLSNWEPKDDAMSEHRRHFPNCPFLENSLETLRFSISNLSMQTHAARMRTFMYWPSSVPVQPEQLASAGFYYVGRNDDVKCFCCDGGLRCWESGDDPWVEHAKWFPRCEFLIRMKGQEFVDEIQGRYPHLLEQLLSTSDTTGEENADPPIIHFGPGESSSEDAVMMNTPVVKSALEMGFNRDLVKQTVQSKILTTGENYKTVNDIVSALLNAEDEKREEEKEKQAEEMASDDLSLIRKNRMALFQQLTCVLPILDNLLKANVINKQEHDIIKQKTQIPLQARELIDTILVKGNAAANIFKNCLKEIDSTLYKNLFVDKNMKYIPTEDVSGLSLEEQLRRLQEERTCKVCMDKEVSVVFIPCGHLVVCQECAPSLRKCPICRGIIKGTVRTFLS
# SJSA-1 [5] = experiment: Antitumor activity against human SJSA1 cells xenografted in rat assessed as reduction tumor growth dosed orally on daily basis under q24h regime; assay type: functional, organism-based
# How it was run: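 SJSA-1 tumour-bearing rats were treated either daily or 3qw (Monday, Wednesday and Friday) across a range of doses, and tumour growth was followed over the treatment course. Plasma AUC0-24 was also determined, along with AUC0-48 for the 3qw schedule.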
# Rattus norvegicus [6] = species: Rattus norvegicus; experiment: Toxicity in rat testes assessed as effect on proliferative cells; assay type: organism-based, Testis; conditions: in vivo
# [7] = Tmax in cynomolgus monkey at 0.3 mg/kg, po; assay type: ADME, organism-based, Macaca fascicularis; conditions: in vivo
# Mus musculus = experiment: AUC in OF1 mouse at 3 mg/kg, po; assay type: ADME, organism-based; conditions: in vivo
# [8] = AUC (0 to 48 hrs) in human SJSA1 cells xenografted rat assessed as mouse survival at 70 mg/kg, po dosed 3 times per week; assay type: ADME, organism-based, SJSA-1; set-up: time < 48 hr, dose 70 mg/kg, route oral; conditions: in vivo
# How it was run: (§2)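 Rats bearing MDM2-amplified human SJSA-1 tumors, dosed orally either daily or 3qw (Monday, Wednesday, Friday). Plasma exposure reported as AUC0-24, plus AUC0-48 for the 3qw schedule.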
# Cynomolgus monkey = experiment: Oral bioavailability in cynomolgus monkey at 0.3 mg/kg; assay type: ADME, organism-based, Macaca fascicularis; conditions: in vivo
# SJSA-1 [9] = experiment: Inhibition of cell proliferation of human SJSA1 cells
# [10] = Protein binding in Sprague-Dawley rat plasma by equilibrium dialysis method; assay type: ADME, cell-free; conditions: read-out: PPB
# How it was run: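 Rat plasma protein binding by rapid equilibrium dialysis (RED) in 100% plasma.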
# [11] = Terminal half life in OF1 mouse at 1 mg/kg, iv; assay type: ADME, organism-based; conditions: in vivo, read-out: beta t1/2 (converted)
# [12] = AUC (0 to 24 hrs) in human SJSA1 cells xenografted rat assessed as mouse survival at 30 mg/kg, po dosed 3 times per week; assay type: ADME, organism-based, SJSA-1; set-up: dose 30 mg/kg, time < 24 hr, route oral; conditions: in vivo; how it was run: as §2
# [13] = AUC (0 to 24 hrs) in human SJSA1 cells xenografted rat assessed as mouse survival at 70 mg/kg, po dosed 3 times per week; assay type: ADME, organism-based, SJSA-1; set-up: time < 24 hr, dose 70 mg/kg, route oral; conditions: in vivo; how it was run: as §2
# [14] = biological target: E3 ubiquitin-protein ligase XIAP (Homo sapiens, UniProt P98170); experiment: Inhibition of XIAP (unknown origin) assessed as inhibition of XIAP-BIR3 interaction by TR-FRET assay
# E3 ubiquitin-protein ligase XIAP, sequence (P98170 whole entry): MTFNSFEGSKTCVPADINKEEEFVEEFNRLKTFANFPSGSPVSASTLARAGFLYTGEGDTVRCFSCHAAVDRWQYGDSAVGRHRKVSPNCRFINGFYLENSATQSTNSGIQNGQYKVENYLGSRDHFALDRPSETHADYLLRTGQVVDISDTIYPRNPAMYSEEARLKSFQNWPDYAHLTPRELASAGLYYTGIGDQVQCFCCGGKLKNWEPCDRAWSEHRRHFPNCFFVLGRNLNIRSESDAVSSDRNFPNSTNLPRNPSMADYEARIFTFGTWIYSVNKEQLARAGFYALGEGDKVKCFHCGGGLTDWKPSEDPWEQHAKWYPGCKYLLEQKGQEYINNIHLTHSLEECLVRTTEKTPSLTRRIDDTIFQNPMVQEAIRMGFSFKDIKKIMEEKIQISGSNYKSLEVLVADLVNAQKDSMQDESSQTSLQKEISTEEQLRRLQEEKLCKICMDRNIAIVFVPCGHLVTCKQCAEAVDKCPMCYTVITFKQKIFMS
# Rattus norvegicus [15] = species: Rattus norvegicus; experiment: Toxicity in male rat assessed as changes in adrenal gland parameters; assay type: organism-based; conditions: in vivo
# [16] = Intrinsic clearance in monkey liver microsomes; assay type: ADME, Macaca mulatta; conditions: rhesus monkey, read-out: CLH
# [17] = Terminal half life in beagle dog at 0.1 mg/kg, iv; assay type: ADME, organism-based, Canis lupus familiaris; conditions: in vivo, read-out: beta t1/2 (converted)
# Rattus norvegicus [18] = experiment: In-vivo inhibition of MDM2/p53 interaction in human SJSA1 cells xenografted rat assessed as increase in p21 mRNA level at 30 mg/kg, po measured within 72 hrs post dose by qRT-PCR method; assay type: functional, organism-based; conditions: SJSA-1
# How it was run: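 SJSA-1 (MDM2-amplified) tumour-bearing rats were dosed at 30 mg/kg. Tumour samples were collected over time, and p21, MDM2 and PUMA mRNA were measured as p53 pharmacodynamic markers, alongside compound levels.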
# Rattus norvegicus [19] = experiment: Toxicity in human SJSA1 cells xenografted rat assessed as change in body weight at 10 mg/kg, po qd (reference value: 1.9 to 6.8%); assay type: organism-based, SJSA-1; conditions: in vivo
# [20] = AUC (0 to 24 hrs) in human SJSA1 cells xenografted rat assessed as mouse survival at 30 mg/kg, po qd; assay type: ADME, organism-based, SJSA-1; set-up: time < 24 hr, dose 30 mg/kg, route oral; conditions: in vivo; how it was run: as §2
# Rattus norvegicus [21] = experiment: Toxicity in human SJSA1 cells xenografted rat assessed as mouse survival at 30 mg/kg, po dosed 3 times per week; assay type: organism-based, SJSA-1; conditions: in vivo; how it was run: as §1
# HCT-116 = experiment: Inhibition of cell proliferation of human HCT116 cells deficient with p53 gene
# [22] = Protein binding in cynomolgus monkey plasma by equilibrium dialysis method; assay type: ADME, cell-free, Macaca fascicularis; conditions: read-out: PPB
# [23] = biological target: T1, Apoptosis regulator Bcl-2 (Homo sapiens, UniProt P10415); experiment: Inhibition of Bcl2 (unknown origin) assessed as inhibition of Bcl2-Bad interaction by TR-FRET assay
# T1 sequence (P10415 whole entry): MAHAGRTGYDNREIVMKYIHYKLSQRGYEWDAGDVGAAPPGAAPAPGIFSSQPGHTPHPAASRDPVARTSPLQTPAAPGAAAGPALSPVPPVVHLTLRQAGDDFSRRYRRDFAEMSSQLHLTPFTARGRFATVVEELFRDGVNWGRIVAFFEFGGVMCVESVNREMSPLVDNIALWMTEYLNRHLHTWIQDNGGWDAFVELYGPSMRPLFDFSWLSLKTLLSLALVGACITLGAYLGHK
# [24] = Terminal half life in cynomolgus monkey at 0.1 mg/kg, iv; assay type: ADME, organism-based, Macaca fascicularis; conditions: in vivo, read-out: beta t1/2 (converted)
# [25] = biological target: T1, Apoptosis regulator Bcl-2; experiment: Inhibition of Bcl2 (unknown origin) assessed as inhibition of Bcl2-Bak interaction by TR-FRET assay
# Rattus norvegicus [26] = species: Rattus norvegicus; experiment: Toxicity in rat assessed as changes in heart parameters; assay type: organism-based; conditions: in vivo
# [27] = AUC (0 to 48 hrs) in human SJSA1 cells xenografted rat assessed as mouse survival at 30 mg/kg, po dosed 3 times per week; assay type: ADME, organism-based, SJSA-1; set-up: time < 48 hr, dose 30 mg/kg, route oral; conditions: in vivo; how it was run: as §2
structure (smiles),measurement,setting,value
COc1cc2c(cc1OC(C)C)[C@H](c1ccc(Cl)cc1)N(c1ccc(N(C)C[C@H]3CC[C@H](N4CCN(C)C(=O)C4)CC3)cc1)C(=O)C2 [CGM-097],Activity,Rattus norvegicus [1],Non-toxic
same,Vd,[2],2 L/kg
same,Vd,[3],4.2 L/kg
same,pIC50,[4],< 4.30
same,growth inhibition (GI),SJSA-1 [5],Dose-dependent effect
same,Activity,Rattus norvegicus [6],Non-toxic
same,Tmax,[7],1.3 h
same,AUC,Mus musculus,3.337 µM·h
same,AUC at 48 h,[8],1040 µM·h
same,F,Cynomolgus monkey,57%
same,GI50,SJSA-1 [9],350 nM
same,fraction unbound,[10],< 0.01
same,half-life,[11],384 min
same,AUC at 24 h,[12],230 µM·h
same,AUC at 24 h,[13],616 µM·h
same,pIC50,[14],< 4.30
same,Activity,Rattus norvegicus [15],Toxic
same,microsomal CLint,[16],26.6 µL/min/mg
same,half-life,[17],1190 min
same,inhibition,Rattus norvegicus [18],Active
same,Activity,Rattus norvegicus [19],1.8%
same,AUC at 24 h,[20],421 µM·h
same,Activity,Rattus norvegicus [21],Non-toxic
same,pIC50,HCT-116,4.80
same,fraction unbound,[22],< 0.01
same,pIC50,[23],< 4.30
same,half-life,[24],498 min
same,pIC50,[25],< 4.30
same,Activity,Rattus norvegicus [26],Toxic
same,AUC at 48 h,[27],381 µM·h
